Reference: ChEMBL document CHEMBL1129534, “Antitumor agents. 163. Three-dimensional quantitative structure-activity relationship study of 4'-O-demethylepipodophyllotoxin analogs using the modified CoMFA/q2-GRS approach” (J Med Chem, 1996)
Several values for one entry are separate records, joined by “and”; a condition that tells them apart may be missing. Equal values may be shown once.

What follows are compounds tested against DNA topoisomerase II (Homo sapiens) (UniProt P11388+Q02880) (assay: Compound tested for ability to form a cellular covalent topoisomerase II-DNA complex.).
Type: functional
Outline: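 Read-out is intracellular covalent topoisomerase II–DNA complex formation, scored as the percentage of cellular protein–DNA complex formed (PCPDCF). For CoMFA modelling the values were transformed to ln(PCPDCF + 1).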

Compared with COc1cc([C@@H]2c3cc4c(cc3[C@@H](NCc3cccc([N+](=O)[O-])c3)[C@H]3COC(=O)[C@H]23)OCO4)cc(OC)c1O, COc1cc([C@@H]2c3cc4c(cc3[C@@H](Nc3cccc([N+](=O)[O-])c3)[C@H]3COC(=O)[C@H]23)OCO4)cc(OC)c1O is higher in Protein-DNA complex formation: 130% for the first, 230% for the second.

Going from COCCN[C@@H]1c2cc3c(cc2[C@@H](c2cc(OC)c(O)c(OC)c2)[C@H]2C(=O)OC[C@@H]21)OCO3 to COc1cc([C@@H]2c3cc4c(cc3[C@H](NCCO)[C@H]3COC(=O)[C@H]23)OCO4)cc(OC)c1O, the Protein-DNA complex formation falls from 111% to 0%.

Compared with COc1cc([C@@H]2c3cc4c(cc3[C@@H](Nc3cccnc3)[C@H]3COC(=O)[C@H]23)OCO4)cc(OC)c1O, COc1cc([C@@H]2c3cc4c(cc3[C@@H](Nc3cccc(F)c3)[C@H]3COC(=O)[C@H]23)OCO4)cc(OC)c1O is higher in Protein-DNA complex formation: 148% for the first, 158% for the second.

Compared with COc1cc([C@@H]2c3cc4c(cc3[C@@H](NC(=O)c3ccccc3F)[C@H]3COC(=O)[C@H]23)OCO4)cc(OC)c1O, COc1cc([C@@H]2c3cc4c(cc3[C@@H](NC(=O)c3ccccc3O)[C@H]3COC(=O)[C@H]23)OCO4)cc(OC)c1O is higher in Protein-DNA complex formation: 128% for the first, 160% for the second.

First: COc1cc([C@@H]2c3cc4c(cc3[C@@H](Nc3ccc(I)cc3)[C@H]3COC(=O)[C@H]23)OCO4)cc(OC)c1O
Second: COc1cc([C@@H]2c3cc4c(cc3[C@@H](Nc3ccc(O)cc3)[C@H]3COC(=O)[C@H]23)OCO4)cc(OC)c1O
The Protein-DNA complex formation of the first is lower: 64% for the first, 211% for the second.

Going from COc1cc([C@@H]2c3cc4c(cc3[C@@H](Nc3ccc5c(c3)OCO5)[C@H]3COC(=O)[C@H]23)OCO4)cc(OC)c1O to COc1cc([C@@H]2c3cc4c(cc3[C@@H](Nc3cccc(Br)c3)[C@H]3COC(=O)[C@H]23)OCO4)cc(OC)c1O, the Protein-DNA complex formation falls from 164% to 62%.

First: COc1cc([C@@H]2c3cc4c(cc3[C@@H](NCCO)[C@H]3COC(=O)[C@H]23)OCO4)cc(OC)c1O
Second: COc1cc([C@@H]2c3cc4c(cc3[C@@H](NCCCO)[C@H]3COC(=O)[C@H]23)OCO4)cc(OC)c1O
The Protein-DNA complex formation of the first is higher: 121% for the first, 89.2% for the second.

Going from COc1ccc(N[C@@H]2c3cc4c(cc3[C@@H](c3cc(OC)c(O)c(OC)c3)[C@H]3C(=O)OC[C@@H]32)OCO4)cc1OC to COc1cccc(N[C@@H]2c3cc4c(cc3[C@@H](c3cc(OC)c(O)c(OC)c3)[C@H]3C(=O)OC[C@@H]32)OCO4)c1, the Protein-DNA complex formation falls from 180% to 104%.

First: COc1cc([C@@H]2c3cc4c(cc3[C@@H](NC(=O)c3ccc(C(C)=O)cc3)[C@H]3COC(=O)[C@H]23)OCO4)cc(OC)c1O
Second: COc1cc([C@@H]2c3cc4c(cc3[C@@H](Nc3cccc(C(C)=O)c3)[C@H]3COC(=O)[C@H]23)OCO4)cc(OC)c1O
The Protein-DNA complex formation of the first is lower: 124% for the first, 150% for the second.

Going from COc1cc([C@@H]2c3cc4c(cc3[C@@H](NCc3cccc(N)c3)[C@H]3COC(=O)[C@H]23)OCO4)cc(OC)c1O to COc1cc([C@@H]2c3cc4c(cc3[C@@H](NCc3ccccc3N)[C@H]3COC(=O)[C@H]23)OCO4)cc(OC)c1O, the Protein-DNA complex formation falls from 191% to 184%.

Compared with COc1cc([C@@H]2c3cc4c(cc3[C@@H](Nc3ccc(C#N)cc3)[C@H]3COC(=O)[C@H]23)OCO4)cc(OC)c1O, COc1cc([C@@H]2c3cc4c(cc3[C@@H](Nc3ccc(Br)cc3)[C@H]3COC(=O)[C@H]23)OCO4)cc(OC)c1O is lower in Protein-DNA complex formation: 211% for the first, 179% for the second.

CCOC(=O)CC[C@H](NC(=O)c1ccc(N[C@@H]2c3cc4c(cc3[C@@H](c3cc(OC)c(O)c(OC)c3)[C@H]3C(=O)OC[C@@H]32)OCO4)cc1)C(=O)OCC and COC(=O)c1cc(N[C@@H]2c3cc4c(cc3[C@@H](c3cc(OC)c(O)c(OC)c3)[C@H]3C(=O)OC[C@@H]32)OCO4)ccc1O are the same in Protein-DNA complex formation: 83% for the first, 83% for the second.

First: COc1cc([C@@H]2c3cc4c(cc3[C@@H](OC(=O)c3cccc(N)c3)[C@H]3COC(=O)[C@H]23)OCO4)cc(OC)c1O
Second: COc1cc([C@@H]2c3cc4c(cc3[C@@H](Nc3ccccc3O)[C@H]3COC(=O)[C@H]23)OCO4)cc(OC)c1O
The Protein-DNA complex formation of the first is lower: 100% for the first, 151% for the second.

First: COc1cc([C@@H]2c3cc4c(cc3[C@@H](Nc3ccccc3Cl)[C@H]3COC(=O)[C@H]23)OCO4)cc(OC)c1O
Second: COc1cc([C@@H]2c3cc4c(cc3[C@H](O)[C@H]3COC(=O)[C@H]23)OCO4)cc(OC)c1O
The Protein-DNA complex formation of the first is higher: 32% for the first, 3.3% for the second.

For COc1cc([C@@H]2c3cc4c(cc3[C@@H](NCCCN(C)C)[C@H]3COC(=O)[C@H]23)OCO4)cc(OC)c1O, the Protein-DNA complex formation was 186% and 179%.
